{"source": "paper PMC10925177", "about": "(bioRxiv, 2024)", "key": {"G9a": {"target": "T1, G9a (Homo sapiens, UniProt Q96KQ7)", "T1 sequence (Q96KQ7 1-1210)": "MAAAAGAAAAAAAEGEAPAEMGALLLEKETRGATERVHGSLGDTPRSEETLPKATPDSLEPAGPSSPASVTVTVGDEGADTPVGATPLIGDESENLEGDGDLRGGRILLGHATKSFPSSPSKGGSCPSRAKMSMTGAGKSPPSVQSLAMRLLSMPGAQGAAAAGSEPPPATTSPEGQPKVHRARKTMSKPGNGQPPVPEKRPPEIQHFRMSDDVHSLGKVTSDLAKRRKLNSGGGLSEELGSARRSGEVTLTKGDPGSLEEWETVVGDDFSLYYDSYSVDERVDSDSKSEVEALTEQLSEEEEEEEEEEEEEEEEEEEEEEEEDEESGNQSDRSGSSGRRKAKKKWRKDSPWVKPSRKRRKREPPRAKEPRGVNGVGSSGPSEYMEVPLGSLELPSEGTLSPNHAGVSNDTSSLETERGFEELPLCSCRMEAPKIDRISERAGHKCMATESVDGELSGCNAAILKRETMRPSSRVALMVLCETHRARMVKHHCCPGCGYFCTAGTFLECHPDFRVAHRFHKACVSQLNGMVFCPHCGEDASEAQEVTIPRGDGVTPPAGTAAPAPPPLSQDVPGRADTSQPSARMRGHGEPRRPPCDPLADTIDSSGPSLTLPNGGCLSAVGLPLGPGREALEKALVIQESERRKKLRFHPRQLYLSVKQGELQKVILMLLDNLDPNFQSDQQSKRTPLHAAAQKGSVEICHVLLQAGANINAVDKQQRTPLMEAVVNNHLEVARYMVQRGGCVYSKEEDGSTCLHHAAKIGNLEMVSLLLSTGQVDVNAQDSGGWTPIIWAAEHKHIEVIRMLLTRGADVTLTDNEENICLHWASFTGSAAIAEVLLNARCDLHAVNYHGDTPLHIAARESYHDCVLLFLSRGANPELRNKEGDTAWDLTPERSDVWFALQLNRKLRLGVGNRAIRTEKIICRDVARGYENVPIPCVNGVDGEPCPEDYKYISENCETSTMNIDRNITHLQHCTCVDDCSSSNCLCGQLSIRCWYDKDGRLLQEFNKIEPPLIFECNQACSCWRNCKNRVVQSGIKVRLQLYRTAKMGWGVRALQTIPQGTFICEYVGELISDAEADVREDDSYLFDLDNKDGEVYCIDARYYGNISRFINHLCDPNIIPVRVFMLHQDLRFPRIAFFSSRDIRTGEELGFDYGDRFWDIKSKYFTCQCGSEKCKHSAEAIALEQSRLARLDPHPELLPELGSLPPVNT", "assay": "Western blot of G9a protein levels in cancer cells", "assay_type": "cell-based", "in_short": "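Cells (22Rv1, K562, H1299) were treated for 24 h at the indicated concentrations; 22Rv1 time courses were run at 3 μM. Cells were lysed in RIPA with protease inhibitors, and 10–30 μg of protein was resolved by SDS-PAGE and transferred to PVDF. Blots were probed overnight at 4 °C, with vinculin/β-actin as loading controls. Band intensity was normalised to DMSO, with n = 2 independent experiments (mean ± SD).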"}, "PNT2 cells": {"test_system": "PNT2 cells", "assay": "Cell viability assay", "assay_type": "cell-based, human", "details": "5 days, WST-8 (CCK-8)", "in_short": "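PNT2 cells were grown at 37 °C in 5% CO2 and treated with serial dilutions of the test compound. The general protocol gives a treatment span of 5–8 days. Viability was measured by CCK-8 (WST-8) absorbance at 450 nm, with 690 nm as reference. IC50 was calculated by curve fitting.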"}, "PRMT7 [1]": {"target": "T2, PRMT7 (Homo sapiens, UniProt Q9NVM4)", "T2 sequence (Q9NVM4 1-692)": "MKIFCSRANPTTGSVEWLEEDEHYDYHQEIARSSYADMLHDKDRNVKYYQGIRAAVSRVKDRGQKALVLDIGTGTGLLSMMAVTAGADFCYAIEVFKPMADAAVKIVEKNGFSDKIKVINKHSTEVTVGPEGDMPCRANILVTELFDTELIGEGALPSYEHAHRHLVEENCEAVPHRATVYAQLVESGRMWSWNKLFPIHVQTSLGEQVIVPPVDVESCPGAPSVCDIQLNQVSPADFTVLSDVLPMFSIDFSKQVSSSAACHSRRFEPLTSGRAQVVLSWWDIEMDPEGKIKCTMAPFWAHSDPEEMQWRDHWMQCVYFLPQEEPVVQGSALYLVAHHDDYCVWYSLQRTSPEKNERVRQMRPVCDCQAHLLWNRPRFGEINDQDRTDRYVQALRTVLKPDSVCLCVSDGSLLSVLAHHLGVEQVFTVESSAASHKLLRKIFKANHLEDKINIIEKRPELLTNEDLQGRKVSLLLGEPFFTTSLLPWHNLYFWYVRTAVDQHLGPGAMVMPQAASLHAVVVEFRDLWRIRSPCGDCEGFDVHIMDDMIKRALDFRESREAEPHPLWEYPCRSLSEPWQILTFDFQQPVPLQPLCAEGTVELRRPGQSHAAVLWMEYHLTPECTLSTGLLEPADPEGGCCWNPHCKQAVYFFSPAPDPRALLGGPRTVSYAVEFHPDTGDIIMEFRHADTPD", "assay": "Radioactive methyltransferase assay, PRMT7", "assay_type": "biochemical", "details": "10 μM compound", "in_short": "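The selectivity screen covered 21 protein methyltransferases in radioisotope-based MT HotSpot methyltransferase assays run by a contract laboratory. Test compound was at 10 μM. Each assay was run in duplicate and reported as mean ± SD of the two replicates.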"}, "EZH2": {"target": "EZH2 (Homo sapiens, UniProt Q15910)", "sequence (Q15910 whole entry)": "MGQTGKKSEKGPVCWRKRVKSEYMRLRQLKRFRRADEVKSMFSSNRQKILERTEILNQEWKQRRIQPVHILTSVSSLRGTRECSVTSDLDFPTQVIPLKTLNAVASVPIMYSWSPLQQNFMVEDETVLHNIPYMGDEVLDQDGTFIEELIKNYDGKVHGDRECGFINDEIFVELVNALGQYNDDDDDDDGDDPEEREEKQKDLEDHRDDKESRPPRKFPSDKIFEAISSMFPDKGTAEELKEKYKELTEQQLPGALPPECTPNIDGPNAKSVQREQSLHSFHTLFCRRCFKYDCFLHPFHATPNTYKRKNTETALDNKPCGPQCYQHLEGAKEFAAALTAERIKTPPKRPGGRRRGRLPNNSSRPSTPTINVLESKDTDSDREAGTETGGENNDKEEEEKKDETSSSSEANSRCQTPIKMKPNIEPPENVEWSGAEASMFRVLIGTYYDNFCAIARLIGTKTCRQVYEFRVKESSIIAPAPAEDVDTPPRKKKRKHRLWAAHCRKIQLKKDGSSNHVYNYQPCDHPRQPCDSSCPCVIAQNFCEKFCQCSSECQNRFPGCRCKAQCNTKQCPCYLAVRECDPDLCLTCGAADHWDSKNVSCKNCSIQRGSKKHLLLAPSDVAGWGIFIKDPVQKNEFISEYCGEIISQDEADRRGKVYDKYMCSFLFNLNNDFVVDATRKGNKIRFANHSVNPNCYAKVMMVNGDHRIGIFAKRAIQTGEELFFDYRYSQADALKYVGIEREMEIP", "assay": "Western blot of EZH2 protein level in 22Rv1 cells", "assay_type": "cell-based", "details": "indicated concentration, 24 h, WB"}, "PRMT7 [2]": {"target": "T2, PRMT7", "assay": "Western blot of PRMT7 protein level in 22Rv1 cells", "assay_type": "cell-based", "details": "indicated concentration, 24 h, WB", "in_short": "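22Rv1 cells were treated with the test compound at the indicated concentrations for 24 h. Cells were lysed in RIPA containing protease inhibitor cocktail, and protein was resolved by SDS-PAGE and transferred to PVDF. Primary antibody was applied overnight at 4 °C, with β-actin as loading control. Blots are representative of two independent experiments.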"}, "GLP mRNA": {"test_system": "GLP mRNA", "assay": "RT-qPCR of GLP mRNA in H1299 cells", "assay_type": "cell-based", "details": "3 μM, 24 h, normalized to DMSO", "in_short": "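H1299 cells were treated with DMSO or test compound at 3 μM for 24 h. Total RNA was extracted and reverse-transcribed to cDNA. qPCR used gene-specific primers for G9a and GLP, and a GAPDH primer set was included.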"}}}
{"smiles": "COc1cc2c(NC3CCN(CCCC(=O)NCCCCCCCCCCCC(=O)N[C@H](C(=O)N4C[C@H](O)C[C@H]4C(=O)NCc4ccc(-c5scnc5C)cc4)C(C)(C)C)CC3)nc(N3CCC(F)(F)CC3)nc2cc1OCCCN1CCCC1", "note": "[Compound 10, (2S,4R)-1-((S)-2-(12-(4-(4-((2-(4,4-difluoropiperidin-1-yl)-6-methoxy-7-(3-(pyrrolidin-1-yl)propoxy)quinazolin-4-yl)amino)piperidin-1-yl)butanamido)dodecanamido)-3,3-dimethylbutanoyl)-4-hydroxy-N-(4-(4-methylthiazol-5-yl)benzyl)pyrrolidine-2-carboxamide]", "values": [{"measurement": "G9a degradation, in words", "setting": "G9a; 22Rv1 cells, 1 μM, 24 h, WB (Figure 3A)", "value": "potently induced degradation"}, {"measurement": "duration of G9a degradation effect", "setting": "G9a; 22Rv1 cells, 3 μM", "value": "up to 48 h"}, {"measurement": "time at which G9a degradation was first observed", "setting": "G9a; 22Rv1 cells, 3 μM", "value": 4, "unit": "h"}, {"measurement": "time to complete G9a degradation", "setting": "G9a; 22Rv1 cells, 3 μM", "value": "around 24 h"}, {"measurement": "G9a degradation, in words", "setting": "G9a; H1299 cells, 3 μM, 24 h, WB", "value": "degraded"}, {"measurement": "G9a degradation, in words", "setting": "G9a; K562 cells, 3 μM, 24 h, WB", "value": "induced G9a and GLP degradation"}, {"measurement": "DC50", "setting": "G9a; read-out: half-maximal degradation concentration (DC50) for G9a, 22Rv1 cells, 24 h, WB", "value": "274 ± 2", "unit": "nM"}, {"measurement": "cell viability of normal prostate cells", "setting": "PNT2 cells", "value": "does not affect the cell viability"}, {"measurement": "inhibition of PRMT7", "setting": "PRMT7 [1]", "value": "moderately inhibited"}, {"measurement": "EZH2 degradation", "setting": "EZH2", "value": "cannot induce the degradation"}, {"measurement": "PRMT7 degradation", "setting": "PRMT7 [2]", "value": "cannot induce the degradation"}, {"measurement": "mRNA levels of GLP", "setting": "GLP mRNA", "value": "did not significantly alter"}]}
